{
  "source": "ChEMBL document CHEMBL1131443",
  "about": "“Development of dual-acting agents for thromboxane receptor antagonism and thromboxane synthase inhibition. 3. Synthesis and biological activities of oxazolecarboxamide-substituted omega-phenyl-omega-(3-pyridyl)alkenoic acid derivatives and related compounds” (J Med Chem, 1998)",
  "key": {"[1]": {"species_on_record": "Homo sapiens", "assay": "Inhibition of U-46,619 (1 uM)-induced platelet aggregation in human platelet-rich plasma(PRP)", "format": "functional", "summary_of_the_method": "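Citrated blood (1/10 volume 3.8% trisodium citrate) from volunteers free of platelet-affecting medication for 10 days; PRP spun at 100g for 12 min. Compound or vehicle preincubated with PRP for 1 min at 37 °C. Aggregation induced with U46619 and followed for 3 min.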"}, "[2]": {"target": "T1, Thromboxane A2 receptor (Homo sapiens, UniProt P21731)", "T1 sequence (P21731 whole entry)": "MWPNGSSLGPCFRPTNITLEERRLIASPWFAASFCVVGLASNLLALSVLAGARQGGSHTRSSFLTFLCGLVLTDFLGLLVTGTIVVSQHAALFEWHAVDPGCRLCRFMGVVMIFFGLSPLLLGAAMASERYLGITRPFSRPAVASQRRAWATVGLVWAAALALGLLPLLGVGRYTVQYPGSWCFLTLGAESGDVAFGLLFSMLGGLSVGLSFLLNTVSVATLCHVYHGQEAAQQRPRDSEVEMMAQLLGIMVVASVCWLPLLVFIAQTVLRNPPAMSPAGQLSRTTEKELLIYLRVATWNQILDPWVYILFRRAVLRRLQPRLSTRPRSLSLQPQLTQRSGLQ", "assay": "In vitro for antagonistic activity against […]", "format": "functional", "summary_of_the_method": "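Buffer was 10 mM Hepes, 2 mM CHAPS and 10 μM indomethacin, pH 7.4. Competitor range 10^-10 to 10^-5 M; incubation 30 °C for 30 min; stopped with ice-cold 25 mM Tris pH 7.4 and filtered. Nonspecific binding taken with 10 μM SQ29548. Run in triplicate.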"}, "[3]": {"target": "T2, Thromboxane-A synthase (Homo sapiens, UniProt P24557)", "T2 sequence (P24557 whole entry)": "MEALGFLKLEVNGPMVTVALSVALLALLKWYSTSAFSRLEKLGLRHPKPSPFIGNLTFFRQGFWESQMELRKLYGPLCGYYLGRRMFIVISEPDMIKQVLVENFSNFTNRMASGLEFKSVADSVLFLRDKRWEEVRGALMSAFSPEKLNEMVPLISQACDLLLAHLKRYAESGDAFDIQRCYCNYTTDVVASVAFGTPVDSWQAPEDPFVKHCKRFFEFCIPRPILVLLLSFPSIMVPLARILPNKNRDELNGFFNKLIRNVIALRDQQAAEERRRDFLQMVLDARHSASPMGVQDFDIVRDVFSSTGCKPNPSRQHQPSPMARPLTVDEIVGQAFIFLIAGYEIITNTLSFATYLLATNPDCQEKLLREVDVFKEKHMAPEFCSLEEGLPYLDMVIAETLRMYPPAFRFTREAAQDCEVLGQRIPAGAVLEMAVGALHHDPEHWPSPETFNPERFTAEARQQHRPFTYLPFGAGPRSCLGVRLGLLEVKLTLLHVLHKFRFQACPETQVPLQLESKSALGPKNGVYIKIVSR", "assay": "In vitro for inhibitory activity against thromboxane synthase", "summary_of_the_method": "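Compound or vehicle incubated with whole human blood for 30 min at 37 °C, then serum was prepared. Serum TXB2, the stable TXA2 metabolite, was measured by radioimmunoassay. Run in triplicate.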"}},
  "data": [
    {"smiles": "CC(OCCCNC(=O)c1coc(-c2ccc(/C(=C\\CCCCC(=O)O)c3cccnc3)cc2)n1)C1CCCCC1", "note": "(configuration not stated)", "values": [
      {"measurement": "IC50", "setting": "[1]", "result": 5000, "unit": "nM"}
    ]},
    {"smiles": "O=C(O)CCCC/C=C(\\c1ccc(-c2nc(C(=O)NCCCCOc3ccccc3)co2)cc1)c1cccnc1", "values": [
      {"measurement": "IC50", "setting": "[1]", "result": 500, "unit": "nM"}
    ]},
    {"smiles": "O=C(O)CCCC/C=C(\\c1ccc(-c2nc(C(=O)NCCc3ccccc3)co2)cc1)c1cccnc1", "values": [
      {"measurement": "Kd", "setting": "[2]", "result": 82.4, "unit": "nM"},
      {"measurement": "IC50", "setting": "[3]", "result": 9.4, "unit": "nM"}
    ]},
    {"smiles": "COc1ccc(CCCNC(=O)c2coc(-c3ccc(/C(=C\\CCCCC(=O)O)c4cccnc4)cc3)n2)cc1", "values": [
      {"measurement": "Kd", "setting": "[2]", "result": 119, "unit": "nM"},
      {"measurement": "IC50", "setting": "[3]", "result": 2.7, "unit": "nM"}
    ]},
    {"smiles": "O=C(O)CCCC/C=C(\\c1ccc(-c2nc(C(=O)N[C@@H]3C[C@H]3c3ccccc3)co2)cc1)c1cccnc1", "values": [
      {"measurement": "IC50", "setting": "[1]", "result": 5000, "unit": "nM"}
    ]},
    {"smiles": "O=C(O)CCCC/C=C(\\c1ccc(-c2nc(C(=O)NCCOCc3ccccc3)co2)cc1)c1cccnc1", "values": [
      {"measurement": "Kd", "setting": "[2]", "result": 156, "unit": "nM"},
      {"measurement": "IC50", "setting": "[3]", "result": 47.5, "unit": "nM"}
    ]},
    {"smiles": "O=C(O)CCCC/C=C(\\c1ccc(-c2nc(C(=O)NCCCCC3CCCCC3)co2)cc1)c1cccnc1", "values": [
      {"measurement": "IC50", "setting": "[1]", "result": 400, "unit": "nM"}
    ]},
    {"smiles": "O=C(O)CCCC/C=C(\\c1ccc(-c2nc(C(=O)NCCOCC3CCCCC3)co2)cc1)c1cccnc1", "values": [
      {"measurement": "Kd", "setting": "[2]", "result": 43.3, "unit": "nM"},
      {"measurement": "IC50", "setting": "[3]", "result": 36.7, "unit": "nM"}
    ]},
    {"smiles": "CCOCCCNC(=O)c1coc(-c2ccc(/C(=C\\CCCCC(=O)O)c3cccnc3)cc2)n1", "values": [
      {"measurement": "Kd", "setting": "[2]", "result": 1400, "unit": "nM"}
    ]},
    {"smiles": "O=C(O)CCCC/C=C(\\c1ccc(-c2nc(C(=O)NCCCN3CCOCC3)co2)cc1)c1cccnc1", "values": [
      {"measurement": "IC50", "setting": "[3]", "result": 50.8, "unit": "nM"}
    ]},
    {"smiles": "O=C(O)CCCC/C=C(\\c1ccc(-c2nc(C(=O)NS(=O)(=O)c3ccc(Cl)cc3)co2)cc1)c1cccnc1", "values": [
      {"measurement": "IC50", "setting": "[1]", "result": 4000, "unit": "nM"}
    ]},
    {"smiles": "O=C(O)CCCCO/N=C(/c1cccnc1)c1cccc(C(F)(F)F)c1", "note": "[RIDOGREL]", "values": [
      {"measurement": "Kd", "setting": "[2]", "result": 8000, "unit": "nM"},
      {"measurement": "IC50", "setting": "[3]", "result": 14.7, "unit": "nM"}
    ]}
  ]
}
